Laboratory results published in ChEMBL document CHEMBL4261634, “Design and optimization of 2,3-dihydrobenzo[b][1,4]dioxine propanoic acids as novel GPR40 agonists with improved pharmacokinetic and safety profiles” (Bioorg Med Chem, 2018).
Active and inactive are the calls of the source. The rule behind the calls is not given here.

Legend:
[1] = test system: Salmonella typhimurium; experiment: Mutagenicity in Salmonella typhimurium by Ames test; format: toxicity, organism-based; conditions: salmonella enterica subsp. enterica serovar typhimurium
[2] = test system: Rattus norvegicus; experiment: Subacute toxicity in Sprague-Dawley rat assessed as effect on food intake at 50 to 100 mg/kg, po administered once daily for 2 weeks; format: organism-based; conditions: in vivo, 336 h
Method in brief: (§1)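 SD rats dosed orally once daily for two weeks at 50 mg/kg and 100 mg/kg. Subacute toxicity was assessed over the dosing period from survival rate, behaviour, food intake and organ coefficients.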

[3] = target: Free fatty acid receptor 1 (Homo sapiens, UniProt O14842); experiment: Agonist activity at GPR40 (unknown origin); format: functional
Chain of Free fatty acid receptor 1 (O14842 whole entry): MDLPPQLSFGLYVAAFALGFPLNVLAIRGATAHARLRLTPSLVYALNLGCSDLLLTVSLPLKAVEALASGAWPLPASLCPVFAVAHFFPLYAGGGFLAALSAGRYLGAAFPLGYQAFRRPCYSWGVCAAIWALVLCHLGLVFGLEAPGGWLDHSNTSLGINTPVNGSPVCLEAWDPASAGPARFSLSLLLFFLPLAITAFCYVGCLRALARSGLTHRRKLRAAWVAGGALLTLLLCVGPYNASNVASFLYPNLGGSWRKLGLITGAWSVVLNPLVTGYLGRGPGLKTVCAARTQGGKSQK
Method in brief: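 Human GPR40 activity read by calcium mobilization to give EC50. Emax expressed relative to linoleic acid as 100%. Mean ± SD, n = 3.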

[4] = target: T1, Solute carrier organic anion transporter family member 1B1 (Homo sapiens, UniProt Q9Y6L6); experiment: Inhibition of human OATP1BA
T1 sequence (Q9Y6L6 whole entry): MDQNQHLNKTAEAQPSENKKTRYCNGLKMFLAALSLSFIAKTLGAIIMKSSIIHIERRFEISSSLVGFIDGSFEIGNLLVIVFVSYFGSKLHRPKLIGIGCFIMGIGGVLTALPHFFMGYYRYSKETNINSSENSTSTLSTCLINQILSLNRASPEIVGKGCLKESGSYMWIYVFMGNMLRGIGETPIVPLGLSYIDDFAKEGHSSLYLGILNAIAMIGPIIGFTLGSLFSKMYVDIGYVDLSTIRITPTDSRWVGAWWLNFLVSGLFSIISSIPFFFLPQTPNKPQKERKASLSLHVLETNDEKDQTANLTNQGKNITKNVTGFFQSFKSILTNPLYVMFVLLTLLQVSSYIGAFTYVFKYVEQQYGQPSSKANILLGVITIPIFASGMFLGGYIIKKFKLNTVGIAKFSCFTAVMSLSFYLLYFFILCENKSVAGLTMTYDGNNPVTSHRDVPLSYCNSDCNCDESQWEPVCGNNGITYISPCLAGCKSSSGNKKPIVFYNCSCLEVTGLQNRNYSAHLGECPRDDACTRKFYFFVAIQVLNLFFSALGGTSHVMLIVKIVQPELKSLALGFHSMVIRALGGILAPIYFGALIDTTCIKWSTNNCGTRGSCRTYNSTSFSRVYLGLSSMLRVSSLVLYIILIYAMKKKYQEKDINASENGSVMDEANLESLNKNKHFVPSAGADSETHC

[5] = Elimination half life in Sprague-Dawley rat at 3 mg/kg, po by LC-ESI-MS analysis; format: ADME, organism-based; conditions: in vivo, read-out: beta t1/2 (converted)
Method in brief: (§2)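 SD rats dosed orally (3 or 10 mg/kg) or by intravenous injection (1 mg/kg). Plasma PK parameters derived per route: Cmax, AUC0-t, Tmax, t1/2 and F after oral dosing; CL, AUC0-t, MRT, t1/2 and Vdss after iv dosing. Mean ± SD from three independent experiments (n = 3).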

[6] = AUC (0 to t) in Sprague-Dawley rat at 10 mg/kg, po by LC-ESI-MS analysis; format: ADME, organism-based; conditions: in vivo; method in brief: as §2
[7] = test system: Hepatocyte; experiment: Toxicity in sandwich-cultured Sprague-Dawley rat hepatocytes assessed as inhibition of hepatobiliary transport by measuring biliary excretion index at 5 to 40 uM after 15 mins in presence of d8-TCA by LC-MS/MS analysis; format: cell-based; conditions: 0.25 h
Method in brief: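 Sandwich-cultured rat hepatocytes incubated with compound and d8-TCA in standard (Ca2+-containing) or Ca2+-free buffer. Cellular d8-TCA measured, and the biliary excretion index calculated as the fraction of accumulated bile acid excreted into bile. Mean of three independent experiments.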

[8] = target: T2, Free fatty acid receptor 3 (Homo sapiens) (UniProt O14843); experiment: Agonist activity at GPR41 (unknown origin) up to 100 uM; format: functional
T2 sequence (whole entry): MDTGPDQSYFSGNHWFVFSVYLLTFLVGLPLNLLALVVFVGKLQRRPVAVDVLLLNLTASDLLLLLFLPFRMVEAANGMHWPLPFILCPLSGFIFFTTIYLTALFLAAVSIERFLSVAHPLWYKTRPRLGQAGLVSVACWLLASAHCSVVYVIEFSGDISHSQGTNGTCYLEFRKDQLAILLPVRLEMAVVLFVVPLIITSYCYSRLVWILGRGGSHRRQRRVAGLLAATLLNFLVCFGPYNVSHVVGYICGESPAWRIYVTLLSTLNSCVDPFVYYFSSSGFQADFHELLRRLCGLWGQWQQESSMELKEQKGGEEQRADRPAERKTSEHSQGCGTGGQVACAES

[9] = target: ATP-binding cassette sub-family C member 2 (Homo sapiens, UniProt Q92887); experiment: Inhibition of human MRP2
Chain of ATP-binding cassette sub-family C member 2 (Q92887 whole entry): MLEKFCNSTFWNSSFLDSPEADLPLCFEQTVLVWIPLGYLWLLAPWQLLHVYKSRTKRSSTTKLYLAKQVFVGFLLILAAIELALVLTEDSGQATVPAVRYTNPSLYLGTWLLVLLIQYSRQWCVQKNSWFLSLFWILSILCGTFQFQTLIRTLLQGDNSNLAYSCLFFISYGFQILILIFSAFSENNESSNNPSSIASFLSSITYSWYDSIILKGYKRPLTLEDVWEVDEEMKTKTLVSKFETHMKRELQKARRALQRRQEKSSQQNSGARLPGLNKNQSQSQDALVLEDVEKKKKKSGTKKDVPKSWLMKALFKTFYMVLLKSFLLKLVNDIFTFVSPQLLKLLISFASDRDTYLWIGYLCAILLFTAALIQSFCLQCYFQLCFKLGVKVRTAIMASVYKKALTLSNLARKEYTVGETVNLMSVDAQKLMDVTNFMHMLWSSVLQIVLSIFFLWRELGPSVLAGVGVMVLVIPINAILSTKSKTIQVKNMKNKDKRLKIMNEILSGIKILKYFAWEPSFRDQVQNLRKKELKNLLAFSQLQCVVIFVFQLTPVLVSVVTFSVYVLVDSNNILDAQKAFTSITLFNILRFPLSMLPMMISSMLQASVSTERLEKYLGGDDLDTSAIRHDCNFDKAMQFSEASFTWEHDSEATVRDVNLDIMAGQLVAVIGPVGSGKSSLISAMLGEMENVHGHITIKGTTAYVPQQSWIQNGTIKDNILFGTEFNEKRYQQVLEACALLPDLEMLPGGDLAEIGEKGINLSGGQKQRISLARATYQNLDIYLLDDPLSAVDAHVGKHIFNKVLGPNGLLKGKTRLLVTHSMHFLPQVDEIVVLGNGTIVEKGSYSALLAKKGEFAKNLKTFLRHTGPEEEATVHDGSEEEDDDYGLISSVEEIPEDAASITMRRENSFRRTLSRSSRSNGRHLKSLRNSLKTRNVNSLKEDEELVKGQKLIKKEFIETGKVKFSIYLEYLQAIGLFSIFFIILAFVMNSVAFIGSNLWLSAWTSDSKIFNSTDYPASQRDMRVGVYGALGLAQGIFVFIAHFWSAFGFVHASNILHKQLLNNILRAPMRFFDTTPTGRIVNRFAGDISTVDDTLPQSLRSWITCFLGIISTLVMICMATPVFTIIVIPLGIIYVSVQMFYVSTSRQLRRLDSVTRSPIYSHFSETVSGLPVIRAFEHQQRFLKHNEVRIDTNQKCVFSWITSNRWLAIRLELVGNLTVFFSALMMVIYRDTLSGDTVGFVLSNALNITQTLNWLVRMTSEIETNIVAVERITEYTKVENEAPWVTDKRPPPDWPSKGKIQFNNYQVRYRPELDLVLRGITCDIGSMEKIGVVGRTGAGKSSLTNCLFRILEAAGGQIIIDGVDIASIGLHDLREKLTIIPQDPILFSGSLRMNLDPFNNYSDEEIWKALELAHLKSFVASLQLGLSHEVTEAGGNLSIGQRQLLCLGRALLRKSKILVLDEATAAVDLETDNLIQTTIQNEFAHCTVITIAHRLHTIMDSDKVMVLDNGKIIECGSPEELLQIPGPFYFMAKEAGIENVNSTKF

[10] = target: Cytochrome P450 3A4 (Homo sapiens, UniProt P08684); experiment: Inhibition of CYP3A4 (unknown origin); format: ADME
Chain of Cytochrome P450 3A4 (P08684 whole entry): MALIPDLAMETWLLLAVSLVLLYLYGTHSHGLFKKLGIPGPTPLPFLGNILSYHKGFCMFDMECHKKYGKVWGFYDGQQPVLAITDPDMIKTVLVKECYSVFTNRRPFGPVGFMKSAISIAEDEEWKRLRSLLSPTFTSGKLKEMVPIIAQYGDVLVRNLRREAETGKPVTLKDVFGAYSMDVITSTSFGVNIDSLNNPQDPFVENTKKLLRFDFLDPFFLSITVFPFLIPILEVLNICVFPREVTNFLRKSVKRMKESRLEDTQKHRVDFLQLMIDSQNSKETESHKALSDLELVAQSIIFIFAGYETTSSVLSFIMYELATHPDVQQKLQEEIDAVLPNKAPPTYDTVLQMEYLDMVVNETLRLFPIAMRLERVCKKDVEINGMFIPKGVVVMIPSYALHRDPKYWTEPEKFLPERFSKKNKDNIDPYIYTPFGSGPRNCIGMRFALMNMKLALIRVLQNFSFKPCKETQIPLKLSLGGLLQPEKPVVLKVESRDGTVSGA

[11] = Tmax in Sprague-Dawley rat at 10 mg/kg, po by LC-ESI-MS analysis; format: ADME, organism-based; conditions: in vivo; method in brief: as §2
[12] = Clearance in Sprague-Dawley rat at 1 mg/kg, iv by LC-ESI-MS analysis; format: ADME, organism-based; conditions: in vivo; method in brief: as §2
[13] = Elimination half life in Sprague-Dawley rat at 1 mg/kg, iv by LC-ESI-MS analysis; format: ADME, organism-based; conditions: in vivo, read-out: beta t1/2 (converted); method in brief: as §2
[14] = target: T3, Free fatty acid receptor 4 (Homo sapiens) (UniProt Q5NUL3); experiment: Agonist activity at GPR120 (unknown origin) up to 100 uM; format: functional
T3 sequence (whole entry): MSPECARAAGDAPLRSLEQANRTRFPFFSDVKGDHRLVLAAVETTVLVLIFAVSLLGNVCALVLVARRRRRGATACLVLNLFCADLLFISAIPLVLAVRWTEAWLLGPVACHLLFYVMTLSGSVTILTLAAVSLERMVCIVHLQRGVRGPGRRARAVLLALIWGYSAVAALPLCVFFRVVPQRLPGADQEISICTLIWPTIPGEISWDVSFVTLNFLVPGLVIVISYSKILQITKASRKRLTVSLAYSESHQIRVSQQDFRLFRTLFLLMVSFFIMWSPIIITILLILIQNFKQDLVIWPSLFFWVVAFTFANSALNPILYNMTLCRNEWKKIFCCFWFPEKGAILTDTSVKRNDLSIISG

[15] = Oral bioavailability in Sprague-Dawley rat at 3 mg/kg by LC-ESI-MS analysis; format: ADME, organism-based; conditions: in vivo; method in brief: as §2
[16] = target: Cytochrome P450 2D6 (Homo sapiens, UniProt P10635); experiment: Inhibition of CYP2D6 (unknown origin); format: ADME
Chain of Cytochrome P450 2D6 (P10635 whole entry): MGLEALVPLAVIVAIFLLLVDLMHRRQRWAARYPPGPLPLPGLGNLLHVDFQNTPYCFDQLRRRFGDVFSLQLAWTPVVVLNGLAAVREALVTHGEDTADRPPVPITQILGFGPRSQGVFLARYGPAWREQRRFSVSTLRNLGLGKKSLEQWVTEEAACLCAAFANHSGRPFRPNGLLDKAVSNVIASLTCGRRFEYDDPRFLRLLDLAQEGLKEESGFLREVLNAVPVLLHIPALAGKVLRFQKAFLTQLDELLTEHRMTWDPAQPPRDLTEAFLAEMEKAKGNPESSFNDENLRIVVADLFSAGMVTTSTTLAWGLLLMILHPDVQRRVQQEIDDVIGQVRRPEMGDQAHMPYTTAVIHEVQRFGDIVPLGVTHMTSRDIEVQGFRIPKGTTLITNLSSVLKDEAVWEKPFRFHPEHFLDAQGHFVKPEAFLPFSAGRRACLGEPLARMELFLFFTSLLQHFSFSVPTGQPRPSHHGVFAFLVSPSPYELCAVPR

[17] = test system: Rattus norvegicus; experiment: Subacute toxicity in Sprague-Dawley rat assessed as effect on behavior at 50 to 100 mg/kg, po administered once daily for 2 weeks; format: organism-based; conditions: in vivo, 336 h; method in brief: as §1
[18] = test system: Rattus norvegicus; experiment: Antidiabetic activity in Sprague-Dawley rat assessed as reduction in blood glucose excursion at 10 to 20 mg/kg, po administered 60 mins prior to glucose challenge by OGTT; format: functional, organism-based
Method in brief: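 OGTT in SD rats: compound given orally 60 min before a 3.0 g/kg glucose challenge. Blood glucose followed over time, and AUC0-60min or AUC0-120min calculated versus vehicle group. Mean ± SD, n = 8.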

CC#C[C@@H](CC(=O)O)c1ccc(OC[C@H]2COc3ccc(Cl)cc3O2)cc1
Activity [1]: Non-Toxic | Activity [2]: Non-Toxic | EC50 [3]: 0.046 µM | IC50 [4]: > 100 µM | half-life [5]: 16.1 h | AUC(0-t) [6]: 656 µg·h/mL | Activity [7]: Non-Toxic | Activity [8]: inactive | IC50 [9]: > 100 µM | IC50 [10]: > 100 µM | Tmax [11]: 4 h | clearance [12]: 0.17 mL/min/kg | half-life [13]: 13.2 h | Activity [14]: inactive | bioavailability [15]: 65.5% | IC50 [16]: > 100 µM | Activity [17]: Non-Toxic | Activity [18]: Active
